Experiments:
[1] = target: Gamma-aminobutyric acid receptor subunit alpha-6 (Rattus norvegicus) (UniProt P30191); assay: Displacement of [3H]Muscimol from GABAAalpha6 receptor in Sprague-Dawley rat brain cerebellum membrane at 100 uM; type: tissue-based
Summary of the method: (§1)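 Well-washed membranes from adult male Sprague-Dawley rat cortex or cerebellum (50–200 μg protein). Incubated 60 min on ice in 50 mM Tris/citrate, pH 7.3, with 6 nM [3H]muscimol and test compound. […] Filtered and counted by scintillation. IC50 and pseudo-Hill coefficient obtained by nonlinear regression.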

[2] = Agonist activity at rat GABAA alpha-1R66C-beta-2 receptor mutant expressed in Xenopus laevis oocytes assessed as inhibition of GABA-induced current at -60 mV at 10 mM in presence of 2 mM 2-sulfonatoethyl methanethiosulfonate by Two-Electrode voltage clamp method; type: functional, Oocyte; set-up: scale not given: the % may be the effect or the level left
[3] = target: GABA A receptor alpha-5/beta-3/gamma-2 (Rattus norvegicus) (UniProt P18508+P19969+P63079); assay: Intrinsic activity at recombinant rat GABAA alpha-5-beta-3-gamma-2 receptor expressed in HEK293 cells assessed as induction of current at 1 mM by whole-cell patch-clamp technique relative to GABA; type: cell-based
Summary of the method: (§2)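 Rat αiβ3γ2S receptors transiently expressed in HEK293 cells, with EGFP marking transfected cells, recorded 2 days after transfection. Whole-cell patch clamp in HEPES saline, pH 7.35. Drug applied alone at 1, 10, 100 and 1000 μM. […] Data from at least four cells.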

[4] = Agonist activity at rat GABAA alpha-1S68C-beta-2 receptor mutant expressed in Xenopus laevis oocytes as inhibition of GABA-induced current at -60 mV by Two-Electrode voltage clamp method in presence of picrotoxinin; type: functional, cell-based; details: Oocyte
[5] = Agonist activity at rat GABAA alpha-1S68C-beta-2 receptor mutant expressed in Xenopus laevis oocytes at -60 mV at 30 mM by Two-Electrode voltage clamp method; type: functional, Oocyte
Summary of the method: (§3)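 Rat α1β2 receptors (wt or cysteine mutant) expressed in Xenopus oocytes. Two-electrode voltage clamp at −60 mV, room temperature, Ca2+-free frog Ringer, pH 7.5. Increasing test concentrations applied alone. Currents normalized to the maximal GABA-induced current. Some dose-response curves had only two trials.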

[6] = Agonist activity at rat GABAA alpha-1R66C-beta-2 receptor mutant expressed in Xenopus laevis oocytes assessed as reduction of GABA-induced current at -60 mV at 30 mM by Two-Electrode voltage clamp method in presence of 5.5 mM GABA; type: functional, Oocyte; set-up: scale not given: the % may be the effect or the level left
Summary of the method: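 α1R66Cβ2 oocytes, two-electrode voltage clamp at −60 mV. […] Then 10 mM MTSES (12 s) and 10 mM DTT (20 s) were applied. Reaction rate fitted monoexponentially against cumulative application time.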

[7] = target: T1, GABA A receptor alpha-2/beta-2/gamma-2 (Rattus norvegicus) (UniProt P18508+P23576+P63138); assay: Intrinsic activity at recombinant rat GABAA alpha-2-beta-3-gamma-2 receptor expressed in HEK293 cells assessed as induction of current at 1 mM by whole-cell patch-clamp technique relative to GABA; type: cell-based; summary of the method: as §2
[8] = target: Gamma-aminobutyric acid receptor subunit alpha-6 (Rattus norvegicus) (UniProt P30191); assay: (§4) Displacement of [3H]Muscimol from GABAAalpha6 receptor in Sprague-Dawley rat brain cerebellum membrane; type: tissue-based; summary of the method: as §1
[9] = target: Gamma-aminobutyric acid receptor subunit alpha-6 (Rattus norvegicus, UniProt P30191); assay: as §4; type: tissue-based; summary of the method: as §1
[10] = Agonist activity at rat GABAA alpha-1F64C-beta-2 receptor mutant expressed in Xenopus laevis oocytes assessed as inhibition of GABA-induced current at -60 mV at 1 mM by Two-Electrode voltage clamp method; type: functional, Oocyte; set-up: scale not given: the % may be the effect or the level left
Summary of the method: (§5)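 Xenopus oocytes injected with rat α1 (wt or cysteine mutant) plus β2 mRNA, kept 2–10 days at 17 °C. Two-electrode voltage clamp at −60 mV, room temperature, Ca2+-free frog Ringer, pH 7.5.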

[11] = target: Gamma-aminobutyric acid receptor subunit alpha-3 (Rattus norvegicus) (UniProt P20236); assay: Intrinsic activity at recombinant rat GABAA alpha-3-beta-3-gamma-2 receptor expressed in HEK293 cells assessed as induction of current at 1 mM by whole-cell patch-clamp technique relative to GABA; type: cell-based; summary of the method: as §2
[12] = Agonist activity at rat GABAA alpha-1S68C-beta-2 receptor mutant expressed in Xenopus laevis oocytes as inhibition of GABA-induced current at -60 mV at 1 mM by Two-Electrode voltage clamp method; type: functional, Oocyte; set-up: scale not given: the % may be the effect or the level left; summary of the method: as §5
[13] = target: Gamma-aminobutyric acid receptor subunit alpha-6 (Rattus norvegicus) (UniProt P30191); assay: Displacement of [3H]Muscimol from GABAAalpha6 receptor in Sprague-Dawley rat brain cerebellum membrane at 1 mM; type: tissue-based; summary of the method: as §1
[14] = organism: Rattus norvegicus; assay: (§6) Displacement of [3H]Muscimol from GABAA alpha-1-alpha-5 receptor in Sprague-Dawley rat brain cortex membrane; summary of the method: as §1
[15] = Agonist activity at rat GABAA alpha-1F64C-beta-2 receptor mutant expressed in Xenopus laevis oocytes assessed as reduction of GABA-induced current at -60 mV at 10 mM by Two-Electrode voltage clamp method in presence of 10 uM 2-sulfonatoethyl methanethiosulfonate; type: functional, Oocyte; set-up: scale not given: the % may be the effect or the level left
[16] = Agonist activity at rat GABAA alpha-1F64C-beta-2 receptor mutant expressed in Xenopus laevis oocytes at -60 mV at 30 mM by Two-Electrode voltage clamp method; type: functional, Oocyte; summary of the method: as §3
[17] = target: Gamma-aminobutyric acid receptor subunit alpha-1 (Rattus norvegicus) (UniProt P62813); assay: Agonist activity at rat wild type GABAA alpha-1-beta-2 receptor expressed in Xenopus laevis oocytes assessed as inhibition of drug-induced current at -60 mV at 10 mM in presence of 100 uM picrotoxinin by Two-Electrode voltage clamp method; type: functional, cell-based; set-up: scale not given: the % may be the effect or the level left; details: Oocyte
Summary of the method: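 Oocytes expressing rat α1β2, two-electrode voltage clamp at −60 mV. Several 10 mM test pulses applied, then washout. 100 μM picrotoxinin applied, immediately followed by co-application of 10 mM drug plus 100 μM picrotoxinin, and the current recorded.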

[18] = organism: Rattus norvegicus; assay: Displacement of [3H]Muscimol from GABAA alpha-1-alpha-5 receptor in Sprague-Dawley rat brain cortex membrane at 1 mM; summary of the method: as §1
[19] = organism: Rattus norvegicus; assay: Displacement of [3H]Muscimol from GABAA alpha-1-alpha-5 receptor in Sprague-Dawley rat brain cortex membrane at 100 uM; summary of the method: as §1
[20] = target: Gamma-aminobutyric acid receptor subunit alpha-1 (Rattus norvegicus) (UniProt P62813); assay: Agonist activity at rat wild type GABAA alpha-1-beta-2 receptor expressed in Xenopus laevis oocytes as inhibition of GABA-induced current at -60 mV at 1 mM by Two-Electrode voltage clamp method; type: functional, cell-based; set-up: scale not given: the % may be the effect or the level left; details: Oocyte; summary of the method: as §5
[21] = target: T2, Gamma-aminobutyric acid receptor subunit alpha-1 (Rattus norvegicus, UniProt P62813+P63138); assay: Agonist activity at rat wild type GABAA alpha-1-beta-2 receptor expressed in Xenopus laevis oocytes at -60 mV by Two-Electrode voltage clamp method; type: functional, cell-based, Oocyte
[22] = Agonist activity at rat GABAA alpha-1S68C-beta-2 receptor mutant expressed in Xenopus laevis oocytes at -60 mV by Two-Electrode voltage clamp method; type: functional, cell-based; details: Oocyte
[23] = Agonist activity at rat GABAA alpha-1F64C-beta-2 receptor mutant expressed in Xenopus laevis oocytes assessed as inhibition of GABA-induced current at -60 mV by Two-Electrode voltage clamp method in presence of picrotoxinin; type: functional, cell-based; details: Oocyte
[24] = target: T1, GABA A receptor alpha-2/beta-2/gamma-2 (Rattus norvegicus); assay: Antagonist activity at recombinant rat GABAA alpha-2-beta-3-gamma-2 receptor expressed in HEK293 cells assessed as inhibition of GABA-induced current at 1 uM by whole-cell patch-clamp technique; type: functional, cell-based; set-up: scale not given: the % may be the effect or the level left
Summary of the method: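 HEK293 cells transiently transfected by calcium phosphate with rat αi, β3, γ2S and EGFP cDNAs, recorded 2 days later. Whole-cell patch clamp in HEPES saline, pH 7.35. […] Response expressed relative to the GABA-alone current. Data from at least four cells.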

[25] = target: T2, Gamma-aminobutyric acid receptor subunit alpha-1; assay: Agonist activity at rat wild type GABAA alpha-1-beta-2 receptor expressed in Xenopus laevis oocytes as inhibition of GABA-induced current at -60 mV by Two-Electrode voltage clamp method in presence of picrotoxinin; type: functional, cell-based, Oocyte
[26] = Agonist activity at rat GABAA alpha-1S68C-beta-2 receptor mutant expressed in Xenopus laevis oocytes assessed as reduction of GABA-induced current at -60 mV at 10 mM by Two-Electrode voltage clamp method in presence of 450 uM 2-sulfonatoethyl methanethiosulfonate; type: functional, Oocyte; set-up: scale not given: the % may be the effect or the level left
[27] = Agonist activity at rat GABAA alpha-1F64C-beta-2 receptor mutant expressed in Xenopus laevis oocytes at -60 mV by Two-Electrode voltage clamp method; type: functional, cell-based; details: Oocyte
[28] = target: Gamma-aminobutyric acid receptor subunit alpha-1 (Rattus norvegicus) (UniProt P62813); assay: Agonist activity at rat wild type GABAA alpha-1-beta-2 receptor expressed in Xenopus laevis oocytes at -60 mV at 30 mM by Two-Electrode voltage clamp method; type: functional, cell-based; details: Oocyte; summary of the method: as §3
[29] = target: Gamma-aminobutyric acid receptor subunit alpha-3 (Rattus norvegicus, UniProt P18508+P20236+P63079); assay: Agonist activity at rat recombinant GABAA alpha-3-beta-3-gamma-2 receptor expressed in HEK293 cells assessed as normalization of GABA-induced current by whole cell patch-clamp technique; type: functional, cell-based
Summary of the method: (§7)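 HEK293 cells transiently co-transfected (calcium phosphate) with rat αi, β3 and γ2S cDNAs plus EGFP marker; recorded 2 days later by whole-cell patch clamp in HEPES saline pH 7.35.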

[30] = as §6; summary of the method: as §1
[31] = target: Gamma-aminobutyric acid receptor subunit alpha-4 (Rattus norvegicus) (UniProt P28471); assay: Intrinsic activity at recombinant rat GABAA alpha-4-beta-3-gamma-2 receptor expressed in HEK293 cells assessed as induction of current at 1 mM by whole-cell patch-clamp technique relative to GABA; type: cell-based; summary of the method: as §2
[32] = target: Gamma-aminobutyric acid receptor subunit alpha-6 (Rattus norvegicus, UniProt P18508+P30191+P63079); assay: Agonist activity at rat recombinant GABAA alpha-6-beta-3-gamma-2 receptor expressed in HEK293 cells assessed as normalization of GABA-induced current by whole cell patch-clamp technique; type: functional, cell-based
Summary of the method: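 HEK293 cells transiently transfected by calcium phosphate with rat α6 (2 μg), β3 (0.4 μg) and γ2S (0.3 μg) cDNAs plus 1 μg EGFP vector per plate. Whole-cell patch clamp was done 2 days later on EGFP-positive cells in HEPES saline at pH 7.35. Compound was applied alone by fast perfusion at 1, 10, 100 and 1000 μM.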

[33] = target: Gamma-aminobutyric acid receptor subunit alpha-4 (Rattus norvegicus, UniProt P18508+P28471+P63079); assay: Agonist activity at rat recombinant GABAA alpha-4-beta-3-gamma-2 receptor expressed in HEK293 cells assessed as normalization of GABA-induced current by whole cell patch-clamp technique; type: functional, cell-based; summary of the method: as §7
[34] = target: GABA A receptor alpha-5/beta-3/gamma-2 (Rattus norvegicus, UniProt P18508+P19969+P63079); assay: Agonist activity at rat recombinant GABAA alpha-5-beta-3-gamma-2 receptor expressed in HEK293 cells assessed as normalization of GABA-induced current by whole cell patch-clamp technique; type: functional, cell-based; summary of the method: as §7
[35] = target: GABA-A receptor; alpha-1/beta-2/gamma-2 (Rattus norvegicus) (UniProt P18508+P62813+P63138); assay: Intrinsic activity at recombinant rat GABAA alpha-1-beta-3-gamma-2 receptor expressed in HEK293 cells assessed as induction of current at 1 mM by whole-cell patch-clamp technique relative to GABA; type: cell-based; summary of the method: as §2
[36] = target: Gamma-aminobutyric acid receptor subunit alpha-6 (Rattus norvegicus) (UniProt P30191); assay: Intrinsic activity at recombinant rat GABAA alpha-6-beta-3-gamma-2 receptor expressed in HEK293 cells assessed as induction of current at 1 mM by whole-cell patch-clamp technique relative to GABA; type: cell-based; summary of the method: as §2

Chain of Gamma-aminobutyric acid receptor subunit alpha-1 (Rattus norvegicus) (P62813 whole entry): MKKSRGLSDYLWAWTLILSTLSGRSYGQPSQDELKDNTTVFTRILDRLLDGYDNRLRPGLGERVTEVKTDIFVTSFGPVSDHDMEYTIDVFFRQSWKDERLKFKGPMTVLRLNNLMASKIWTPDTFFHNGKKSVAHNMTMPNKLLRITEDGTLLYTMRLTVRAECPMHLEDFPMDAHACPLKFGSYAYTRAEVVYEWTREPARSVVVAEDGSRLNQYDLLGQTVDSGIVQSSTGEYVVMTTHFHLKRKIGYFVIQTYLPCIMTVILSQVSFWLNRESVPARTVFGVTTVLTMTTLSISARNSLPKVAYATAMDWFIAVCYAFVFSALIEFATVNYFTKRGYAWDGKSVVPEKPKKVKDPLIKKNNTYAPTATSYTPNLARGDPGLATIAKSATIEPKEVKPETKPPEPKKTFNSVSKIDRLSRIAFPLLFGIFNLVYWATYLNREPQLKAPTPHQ
Chain of Gamma-aminobutyric acid receptor subunit alpha-6 (Rattus norvegicus) (P30191 whole entry): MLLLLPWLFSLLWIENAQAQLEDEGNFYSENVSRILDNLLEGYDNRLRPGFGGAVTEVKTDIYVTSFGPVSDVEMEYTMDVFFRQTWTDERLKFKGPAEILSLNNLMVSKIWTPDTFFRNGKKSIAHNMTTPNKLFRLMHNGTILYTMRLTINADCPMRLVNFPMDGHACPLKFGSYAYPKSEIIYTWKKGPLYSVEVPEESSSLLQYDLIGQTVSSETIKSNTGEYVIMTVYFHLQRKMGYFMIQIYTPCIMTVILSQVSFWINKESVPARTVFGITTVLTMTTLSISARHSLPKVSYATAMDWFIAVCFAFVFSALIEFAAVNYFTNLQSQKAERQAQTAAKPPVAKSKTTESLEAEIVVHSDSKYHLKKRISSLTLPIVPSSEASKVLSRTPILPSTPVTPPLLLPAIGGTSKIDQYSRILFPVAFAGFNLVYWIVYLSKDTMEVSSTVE
T2 sequence (P62813 whole entry, one chain of several): as the sequence (P62813 whole entry) above
Chain of Gamma-aminobutyric acid receptor subunit alpha-3 (Rattus norvegicus) (P20236 whole entry): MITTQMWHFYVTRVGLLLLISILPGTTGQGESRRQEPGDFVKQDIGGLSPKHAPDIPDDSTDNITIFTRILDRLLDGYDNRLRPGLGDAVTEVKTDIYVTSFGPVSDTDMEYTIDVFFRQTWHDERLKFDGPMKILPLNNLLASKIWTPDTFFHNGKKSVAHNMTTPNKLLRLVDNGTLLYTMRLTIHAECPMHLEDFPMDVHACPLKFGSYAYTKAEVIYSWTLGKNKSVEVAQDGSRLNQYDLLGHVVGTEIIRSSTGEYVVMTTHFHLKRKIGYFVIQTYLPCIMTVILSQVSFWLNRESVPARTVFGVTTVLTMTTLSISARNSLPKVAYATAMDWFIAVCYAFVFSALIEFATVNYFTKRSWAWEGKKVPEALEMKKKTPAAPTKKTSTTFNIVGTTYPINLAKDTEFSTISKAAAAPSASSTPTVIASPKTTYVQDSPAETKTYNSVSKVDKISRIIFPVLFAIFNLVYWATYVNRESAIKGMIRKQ
Chain of Gamma-aminobutyric acid receptor subunit alpha-6 (Rattus norvegicus, UniProt P30191) (P30191 whole entry): as the sequence (P30191 whole entry) above
Chain of GABA A receptor alpha-5/beta-3/gamma-2 (P18508 whole entry): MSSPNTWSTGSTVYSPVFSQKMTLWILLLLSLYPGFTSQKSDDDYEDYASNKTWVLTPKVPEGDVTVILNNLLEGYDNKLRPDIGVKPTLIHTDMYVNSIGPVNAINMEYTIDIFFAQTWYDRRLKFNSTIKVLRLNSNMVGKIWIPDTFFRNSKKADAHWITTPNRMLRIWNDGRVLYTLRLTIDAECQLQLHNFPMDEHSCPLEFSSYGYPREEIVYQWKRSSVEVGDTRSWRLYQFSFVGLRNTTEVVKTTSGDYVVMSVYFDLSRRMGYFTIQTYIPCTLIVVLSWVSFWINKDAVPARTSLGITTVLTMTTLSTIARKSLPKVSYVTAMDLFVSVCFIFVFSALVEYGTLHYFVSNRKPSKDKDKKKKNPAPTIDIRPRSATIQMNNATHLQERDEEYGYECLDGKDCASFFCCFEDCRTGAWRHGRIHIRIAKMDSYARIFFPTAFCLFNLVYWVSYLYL
Chain of GABA A receptor alpha-5/beta-3/gamma-2 (P19969 whole entry): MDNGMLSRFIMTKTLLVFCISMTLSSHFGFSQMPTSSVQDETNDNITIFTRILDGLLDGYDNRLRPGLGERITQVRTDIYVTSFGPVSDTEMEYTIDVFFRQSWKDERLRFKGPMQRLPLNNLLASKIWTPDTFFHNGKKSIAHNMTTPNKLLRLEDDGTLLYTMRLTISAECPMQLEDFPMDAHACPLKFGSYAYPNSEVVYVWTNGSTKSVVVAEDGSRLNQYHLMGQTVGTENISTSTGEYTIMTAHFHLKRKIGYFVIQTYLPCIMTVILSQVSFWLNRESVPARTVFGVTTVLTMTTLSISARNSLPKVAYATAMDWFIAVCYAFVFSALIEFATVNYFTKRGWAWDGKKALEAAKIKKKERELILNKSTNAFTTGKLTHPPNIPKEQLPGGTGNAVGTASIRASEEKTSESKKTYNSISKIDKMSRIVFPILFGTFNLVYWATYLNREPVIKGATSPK
Chain of GABA A receptor alpha-5/beta-3/gamma-2 (P63079 whole entry): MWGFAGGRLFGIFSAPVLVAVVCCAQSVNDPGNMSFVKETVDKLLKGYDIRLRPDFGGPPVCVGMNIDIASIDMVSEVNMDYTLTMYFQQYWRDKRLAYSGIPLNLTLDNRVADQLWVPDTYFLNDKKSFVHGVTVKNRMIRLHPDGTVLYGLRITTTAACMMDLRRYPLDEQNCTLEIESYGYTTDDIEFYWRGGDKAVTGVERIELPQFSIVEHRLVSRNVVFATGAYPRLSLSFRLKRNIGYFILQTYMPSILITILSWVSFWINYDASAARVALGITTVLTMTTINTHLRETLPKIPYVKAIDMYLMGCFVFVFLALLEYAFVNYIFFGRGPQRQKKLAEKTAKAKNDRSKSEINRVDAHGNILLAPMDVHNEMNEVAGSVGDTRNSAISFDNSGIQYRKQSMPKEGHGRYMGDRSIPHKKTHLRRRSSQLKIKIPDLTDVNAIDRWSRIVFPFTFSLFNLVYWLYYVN
Chain of Gamma-aminobutyric acid receptor subunit alpha-3 (P20236 whole entry, one chain of several): as the sequence (P20236 whole entry) above
Chain of Gamma-aminobutyric acid receptor subunit alpha-6 (Rattus norvegicus, UniProt P18508+P30191+P63079) (P30191 whole entry, the tested form may be a part, one chain of several): as the sequence (P30191 whole entry) above
Chain of Gamma-aminobutyric acid receptor subunit alpha-4 (P28471 whole entry, one chain of several): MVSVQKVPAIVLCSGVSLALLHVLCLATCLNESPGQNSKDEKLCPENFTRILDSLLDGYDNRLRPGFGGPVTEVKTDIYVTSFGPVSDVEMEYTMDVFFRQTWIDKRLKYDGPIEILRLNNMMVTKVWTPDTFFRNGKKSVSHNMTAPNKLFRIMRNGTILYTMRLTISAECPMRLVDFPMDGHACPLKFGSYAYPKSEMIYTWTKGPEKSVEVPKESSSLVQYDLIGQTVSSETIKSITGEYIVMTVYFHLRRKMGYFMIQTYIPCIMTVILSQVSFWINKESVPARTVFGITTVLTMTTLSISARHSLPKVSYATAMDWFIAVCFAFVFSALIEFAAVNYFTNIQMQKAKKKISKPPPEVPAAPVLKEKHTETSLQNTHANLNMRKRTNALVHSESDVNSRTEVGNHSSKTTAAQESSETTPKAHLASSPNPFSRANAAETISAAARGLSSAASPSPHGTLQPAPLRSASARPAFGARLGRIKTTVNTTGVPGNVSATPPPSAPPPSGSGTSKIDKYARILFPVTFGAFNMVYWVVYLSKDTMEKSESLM
Chain of Gamma-aminobutyric acid receptor subunit alpha-4 (Rattus norvegicus) (P28471 whole entry): as the sequence (P28471 whole entry, one chain of several) above

Cl.Sc1nnc(C2CCNCC2)o1
inhibition [1]: 64%
Activity [2]: 77%
Activity [3]: 48%
IC50 [4]: 46 µM
Activity [5]: 17%
Activity [6]: 68%
Activity [7]: 23%
logIC50 [8]: 1.82
IC50 [9]: 66 µM
Activity [10]: 9%
Activity [11]: 13%
Activity [12]: 3%
inhibition [13]: 91%
logIC50 [14]: 1.67
Activity [15]: 47%
Activity [16]: 60%
Activity [17]: 80%
inhibition [18]: 94%
inhibition [19]: 68%
Activity [20]: 6.8%
EC50 [21]: 9500 µM
EC50 [22]: 10000 µM
IC50 [23]: 56 µM
Activity [24]: 39%
IC50 [25]: 59 µM
Activity [26]: 40%
EC50 [27]: 5500 µM
Activity [28]: 20%

NCc1nnc(O)o1
inhibition [1]: 97%
Activity [3]: 0.95
Activity [7]: 0.88
logIC50 [8]: 0.048
IC50 [9]: 1.1 µM
EC50 [29]: 2300 µM
Activity [11]: 0.59
inhibition [13]: 102%
IC50 [30]: 1.4 µM
logIC50 [14]: 0.139
Activity [31]: 0.97
EC50 [32]: 30 µM
inhibition [18]: 104%
inhibition [19]: 99%
EC50 [33]: 128 µM
EC50 [34]: 137 µM
Activity [35]: 0.93
Activity [36]: 1.03
